Assay results from ChEMBL document CHEMBL1151448, “Comparative antianaerobic activities of doripenem determined by MIC and time-kill analysis” (2008).
Values after ≈ are worked out from the molar mass of the structure shown. Active and inactive are the calls of the source. The calls are words filed in the database; no cut-off is given here.

What was measured:
[1] = system: Bacteroides fragilis; assay: Antimicrobial activity against beta lactamase-positive Bacteroides fragilis isolated from intra-abdominal infection and pelvic inflammatory disease patients after 48 hrs by agar dilution method; assay type: functional
In short: (§1)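 CLSI agar dilution on brucella blood agar supplemented with laked sheep blood, hemin and vitamin K. Inocula of about 1 × 10^5 CFU/spot were applied by Steers replicator, and plates were incubated 48 h at 35°C in an anaerobic glove box. MIC was the concentration giving marked growth reduction versus the anaerobic control plate. QC strains were included each run, and β-lactamase was detected by Cefinase disk.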

[2] = system: Bacteroides fragilis; assay: Antimicrobial activity against beta lactamase-positive Bacteroides fragilis isolated from intra-abdominal infection and pelvic inflammatory disease patients after 48 hrs by time kill analysis; assay type: functional
In short: (§2)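 The MIC was read by inspecting macrodilution time-kill tubes. Vials held prereduced brucella broth with 5% laked horse blood cells, hemin 5 μg/ml and vitamin K1 1 μg/ml. Final inoculum was 10^6–10^7 CFU/ml, prepared inside the anaerobe chamber. Vials were incubated 48 h at 35°C in a shaking water bath.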

[3] = system: Bacteroides thetaiotaomicron; assay: Antimicrobial activity against beta lactamase-positive Bacteroides thetaiotaomicron isolated from intra-abdominal infection and pelvic inflammatory disease patients after 48 hrs by time kill analysis; assay type: functional; in short: as §2
[4] = system: Prevotella intermedia; assay: Antimicrobial activity against beta lactamase-positive Prevotella intermedia isolated from intra-abdominal infection and pelvic inflammatory disease patients after 48 hrs by time kill analysis; assay type: functional; in short: as §2
[5] = system: Finegoldia magna; assay: Antimicrobial activity against beta lactamase-positive Finegoldia magna isolated from intra-abdominal infection and pelvic inflammatory disease patients after 48 hrs by time kill analysis; assay type: functional; in short: as §2
[6] = system: Fusobacterium nucleatum; assay: Antimicrobial activity against beta lactamase-positive Fusobacterium nucleatum isolated from intra-abdominal infection and pelvic inflammatory disease patients after 48 hrs by time kill analysis; assay type: functional; in short: as §2
[7] = system: Bacteroides fragilis; assay: Bactericidal activity against beta lactamase-positive Bacteroides fragilis isolated from intra-abdominal infection and pelvic inflammatory disease patients assessed as bacterial killing at 2 times MIC after 48 hrs by time kill analysis; assay type: functional
In short: (§3)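 Macrodilution time-kill in prereduced brucella broth with 5% laked horse blood, hemin 5 μg/ml and vitamin K1 1 μg/ml, at final inoculum 10^6–10^7 CFU/ml. […] Viable counts were taken at 6, 12, 24 and 48 h on plates incubated 48 h anaerobically. 99.9% kill was taken as bactericidal.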

[8] = system: Fusobacterium nucleatum; assay: Bactericidal activity against beta lactamase-positive Fusobacterium nucleatum isolated from intra-abdominal infection and pelvic inflammatory disease patients assessed as bacterial killing at 2 times MIC after 48 hrs by time kill analysis; assay type: functional
In short: (§4)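 Anaerobic macrodilution time-kill. Inoculum from brucella blood plates, prepared and diluted in prereduced brucella broth inside the anaerobe chamber. Final 10^6 to 10^7 CFU/ml in prereduced brucella broth with 5% laked horse blood cells, 5 μg/ml hemin and 1 μg/ml vitamin K1. […] Shaken at 35°C for 48 h. Viable counts taken at 6, 12, 24 and 48 h. 99.9% kill taken as bactericidal.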

[9] = system: Bacteroides ovatus; assay: Antimicrobial activity against beta lactamase-positive Bacteroides ovatus isolated from intra-abdominal infection and pelvic inflammatory disease patients after 48 hrs by agar dilution method; assay type: functional; in short: as §1
[10] = system: Phocaeicola vulgatus; assay: Antimicrobial activity against beta lactamase-positive Bacteroides vulgatus isolated from intra-abdominal infection and pelvic inflammatory disease patients after 48 hrs by agar dilution method; assay type: functional; in short: as §1
[11] = system: Prevotella bivia; assay: Antimicrobial activity against beta lactamase-positive Prevotella bivia isolated from intra-abdominal infection and pelvic inflammatory disease patients after 48 hrs by agar dilution method; assay type: functional; in short: as §1
[12] = system: Prevotella melaninogenica; assay: Antimicrobial activity against beta lactamase-positive Prevotella melaninogenica isolated from intra-abdominal infection and pelvic inflammatory disease patients after 48 hrs by agar dilution method; assay type: functional; in short: as §1
[13] = system: Prevotella denticola; assay: Antimicrobial activity against beta lactamase-positive Prevotella denticola isolated from intra-abdominal infection and pelvic inflammatory disease patients after 48 hrs by agar dilution method; assay type: functional; in short: as §1
[14] = system: Prevotella corporis; assay: Antimicrobial activity against beta lactamase-positive Prevotella corporis isolated from intra-abdominal infection and pelvic inflammatory disease patients after 48 hrs by agar dilution method; assay type: functional; in short: as §1
[15] = system: Prevotella buccae; assay: Antimicrobial activity against beta lactamase-positive Prevotella buccae isolated from intra-abdominal infection and pelvic inflammatory disease patients after 48 hrs by agar dilution method; assay type: functional; settings: Segatella buccae; in short: as §1
[16] = system: Porphyromonas asaccharolytica; assay: Antimicrobial activity against Porphyromonas asaccharolyticus isolated from intra-abdominal infection and pelvic inflammatory disease patients after 48 hrs by agar dilution method; assay type: functional; in short: as §1
[17] = system: Porphyromonas gingivalis; assay: Antimicrobial activity against Porphyromonas gingivalis isolated from intra-abdominal infection and pelvic inflammatory disease patients after 48 hrs by agar dilution method; assay type: functional; in short: as §1
[18] = system: Fusobacterium nucleatum; assay: Antimicrobial activity against beta lactamase-positive Fusobacterium nucleatum isolated from intra-abdominal infection and pelvic inflammatory disease patients after 48 hrs by agar dilution method; assay type: functional; in short: as §1
[19] = system: Fusobacterium necrophorum; assay: Antimicrobial activity against Fusobacterium necrophorum isolated from intra-abdominal infection and pelvic inflammatory disease patients after 48 hrs by agar dilution method; assay type: functional; in short: as §1
[20] = system: Fusobacterium mortiferum; assay: Antimicrobial activity against beta lactamase-positive Fusobacterium mortiferum isolated from intra-abdominal infection and pelvic inflammatory disease patients after 48 hrs by agar dilution method; assay type: functional; in short: as §1
[21] = system: Peptostreptococcus anaerobius; assay: Antimicrobial activity against Peptostreptococcus anaerobius isolated from intra-abdominal infection and pelvic inflammatory disease patients after 48 hrs by agar dilution method; assay type: functional; in short: as §1
[22] = system: Clostridium perfringens; assay: Antimicrobial activity against Clostridium perfringens isolated from intra-abdominal infection and pelvic inflammatory disease patients after 48 hrs by agar dilution method; assay type: functional
In short: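 CLSI agar dilution on brucella blood agar supplemented with laked sheep blood, hemin and vitamin K. Inoculum about 1 × 10^5 CFU/spot, applied by Steers replicator. Plates incubated 48 h at 35°C in an anaerobic glove box. MIC is the concentration giving marked growth reduction versus the anaerobic control plate. Standard QC strains included in each run.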

[23] = system: Enterocloster clostridioformis; assay: Antimicrobial activity against Clostridium clostridioforme isolated from intra-abdominal infection and pelvic inflammatory disease patients after 48 hrs by agar dilution method; assay type: functional; in short: as §1
[24] = system: Clostridium paraputrificum; assay: Antimicrobial activity against Clostridium paraputrificum isolated from intra-abdominal infection and pelvic inflammatory disease patients after 48 hrs by agar dilution method; assay type: functional; in short: as §1
[25] = system: Clostridium cadaveris; assay: Antimicrobial activity against Clostridium cadaveris isolated from intra-abdominal infection and pelvic inflammatory disease patients after 48 hrs by agar dilution method; assay type: functional; in short: as §1
[26] = system: Clostridioides difficile; assay: Bactericidal activity against Clostridium difficile isolated from intra-abdominal infection and pelvic inflammatory disease patients assessed as bacterial killing at 2 times MIC after 48 hrs by time kill analysis; assay type: functional; in short: as §3
[27] = system: Finegoldia magna; assay: Bactericidal activity against beta lactamase-positive Finegoldia magna isolated from intra-abdominal infection and pelvic inflammatory disease patients assessed as 99.9% bacterial killing at 2 times MIC after 48 hrs by time kill analysis; assay type: functional, organism-based; in short: as §3
[28] = system: Fusobacterium nucleatum; assay: Bactericidal activity against beta lactamase-positive Fusobacterium nucleatum isolated from intra-abdominal infection and pelvic inflammatory disease patients assessed as bacterial killing at MIC after 24 hrs by time kill analysis; assay type: functional; in short: as §4
[29] = system: Clostridioides difficile; assay: Bactericidal activity against Clostridium difficile isolated from intra-abdominal infection and pelvic inflammatory disease patients assessed as bacterial killing at MIC after 24 hrs by time kill analysis; assay type: functional; in short: as §3

C[C@@H](O)[C@H]1C(=O)N2C(C(=O)O)=C(S[C@@H]3CN[C@H](CNS(N)(=O)=O)C3)[C@H](C)[C@H]12 [DORIPENEM]
MIC50 [1]: 0.25 µg/mL (≈ 0.595 µM) | MIC90 [1]: 1 µg/mL (≈ 2.38 µM) | MIC [2]: 0.25 µg/mL (≈ 0.595 µM) | MIC [3]: 0.25 µg/mL (≈ 0.595 µM) | MIC [4]: 0.06 µg/mL (≈ 0.143 µM) | MIC [5]: 0.06 µg/mL (≈ 0.143 µM) | MIC [6]: 0.016 µg/mL (≈ 0.038 µM) | Activity [7]: 99% | Activity [8]: 99% | MIC [9]: 0.25 µg/mL (≈ 0.595 µM) | MIC50 [9]: 0.25 µg/mL (≈ 0.595 µM) | MIC90 [9]: 1 µg/mL (≈ 2.38 µM) | MIC50 [10]: 0.25 µg/mL (≈ 0.595 µM) | MIC90 [10]: 1 µg/mL (≈ 2.38 µM) | MIC [11]: 0.06 µg/mL (≈ 0.143 µM) | MIC50 [11]: 0.06 µg/mL (≈ 0.143 µM) | MIC90 [11]: 0.125 µg/mL (≈ 0.297 µM) | MIC50 [12]: 0.03 µg/mL (≈ 0.0713 µM) | MIC90 [12]: 0.06 µg/mL (≈ 0.143 µM) | MIC50 [13]: 0.03 µg/mL (≈ 0.0713 µM) | MIC90 [13]: 0.125 µg/mL (≈ 0.297 µM) | MIC [14]: 0.03 µg/mL (≈ 0.0713 µM) | MIC50 [14]: 0.03 µg/mL (≈ 0.0713 µM) | MIC90 [14]: 0.06 µg/mL (≈ 0.143 µM) | MIC [15]: 0.06 µg/mL (≈ 0.143 µM) | MIC50 [15]: 0.06 µg/mL (≈ 0.143 µM) | MIC90 [15]: 0.125 µg/mL (≈ 0.297 µM) | MIC [16]: ≤ 0.016 µg/mL | MIC [17]: ≤ 0.016 µg/mL | MIC [18]: ≤ 0.016 µg/mL | MIC50 [18]: ≤ 0.016 µg/mL | MIC90 [18]: 0.03 µg/mL (≈ 0.0713 µM) | MIC [19]: ≤ 0.016 µg/mL | MIC50 [19]: ≤ 0.016 µg/mL | MIC90 [19]: 0.25 µg/mL (≈ 0.595 µM) | MIC50 [20]: 0.25 µg/mL (≈ 0.595 µM) | MIC90 [20]: 1 µg/mL (≈ 2.38 µM) | MIC50 [21]: 0.25 µg/mL (≈ 0.595 µM) | MIC90 [21]: 2 µg/mL (≈ 4.76 µM) | MIC50 [22]: 0.03 µg/mL (≈ 0.0713 µM) | MIC90 [22]: 0.03 µg/mL (≈ 0.0713 µM) | MIC [23]: 1 µg/mL (≈ 2.38 µM) | MIC [24]: 0.25 µg/mL (≈ 0.595 µM) | MIC [25]: 0.03 µg/mL (≈ 0.0713 µM) | Activity [26]: 99% | Activity [27]: inactive | Activity [28]: 90% | Activity [29]: 90%

C[C@@H](O)[C@H]1C(=O)N2C(C(=O)O)=C(S[C@@H]3CN[C@H](C(=O)Nc4cccc(C(=O)O)c4)C3)[C@H](C)[C@H]12
MIC [1]: 0.25 µg/mL (≈ 0.526 µM) | MIC50 [1]: 0.25 µg/mL (≈ 0.526 µM) | MIC90 [1]: 2 µg/mL (≈ 4.21 µM) | MIC [2]: 0.25 µg/mL (≈ 0.526 µM) | MIC [3]: 0.5 µg/mL (≈ 1.05 µM) | MIC [4]: 0.03 µg/mL (≈ 0.0631 µM) | MIC [5]: 0.03 µg/mL (≈ 0.0631 µM) | MIC [6]: 0.008 µg/mL (≈ 0.0168 µM) | Activity [7]: 99% | Activity [8]: 99% | MIC [9]: 0.5 µg/mL (≈ 1.05 µM) | MIC50 [9]: 0.5 µg/mL (≈ 1.05 µM) | MIC90 [9]: 2 µg/mL (≈ 4.21 µM) | MIC50 [10]: 0.125 µg/mL (≈ 0.263 µM) | MIC90 [10]: 2 µg/mL (≈ 4.21 µM) | MIC50 [11]: 0.25 µg/mL (≈ 0.526 µM) | MIC90 [11]: 0.25 µg/mL (≈ 0.526 µM) | MIC50 [13]: 0.125 µg/mL (≈ 0.263 µM) | MIC90 [13]: 0.5 µg/mL (≈ 1.05 µM) | MIC50 [14]: 0.03 µg/mL (≈ 0.0631 µM) | MIC90 [14]: 0.06 µg/mL (≈ 0.126 µM) | MIC50 [15]: 0.125 µg/mL (≈ 0.263 µM) | MIC90 [15]: 0.125 µg/mL (≈ 0.263 µM) | MIC [16]: ≤ 0.016 µg/mL | MIC [17]: ≤ 0.016 µg/mL | MIC [18]: ≤ 0.016 µg/mL | MIC50 [18]: ≤ 0.016 µg/mL | MIC90 [18]: 0.03 µg/mL (≈ 0.0631 µM) | MIC [19]: ≤ 0.016 µg/mL | MIC50 [19]: ≤ 0.016 µg/mL | MIC90 [19]: 0.125 µg/mL (≈ 0.263 µM) | MIC [20]: 0.06 µg/mL (≈ 0.126 µM) | MIC50 [20]: 0.06 µg/mL (≈ 0.126 µM) | MIC90 [20]: 0.5 µg/mL (≈ 1.05 µM) | MIC50 [21]: 0.5 µg/mL (≈ 1.05 µM) | MIC90 [21]: 2 µg/mL (≈ 4.21 µM) | MIC50 [22]: 0.06 µg/mL (≈ 0.126 µM) | MIC90 [22]: 0.125 µg/mL (≈ 0.263 µM) | MIC [23]: 1 µg/mL (≈ 2.1 µM) | MIC [24]: 0.125 µg/mL (≈ 0.263 µM) | MIC [25]: ≤ 0.016 µg/mL | Activity [26]: 99% | Activity [27]: inactive | Activity [28]: 90% | Activity [29]: 90%
